Key:
Type in all cases: functional
Plasmodium falciparum [1] = experiment: Relative activity against Plasmodium falciparum W-2 compared to of IC50 value of artemisinin as IC50 ratio
Plasmodium falciparum [2] = experiment: Relative activity against Plasmodium falciparum D6 compared to arteether as IC50 ratio
Plasmodium falciparum [3] = experiment: Relative activity against Plasmodium falciparum D6 compared to artemisinin as IC50 ratio
Plasmodium falciparum [4] = experiment: Relative activity against Plasmodium falciparum W2 compared to arteether as IC50 ratio
Plasmodium falciparum [5] = experiment: Relative activity against Plasmodium falciparum FCR3 compared to artemisinin as IC50 ratio
Summary of the method: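 In vitro screen of P. falciparum strain FCR3 cultures by a modified Desjardins method. The value is the ratio of artemisinin activity to that of each fluorinated derivative.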

| Structure (SMILES) | Ratio (Plasmodium falciparum [1]) | Ratio (Plasmodium falciparum [2]) | Ratio (Plasmodium falciparum [3]) | Ratio (Plasmodium falciparum [4]) | Ratio (Plasmodium falciparum [5]) |
| --- | --- | --- | --- | --- | --- |
| CCO[C@H]1O[C@@H]2O[C@@]3(C)CC[C@H]4[C@H](C(F)F)CC[C@@H]([C@H]1C)[C@@]24OO3 | 2 | 0.3 | 1 | 1.5 | – |
| C[C@@H]1CC[C@H]2[C@@](C)(O)[C@@H](OCc3cccc(F)c3)O[C@@H]3O[C@@]4(C)CC[C@@H]1[C@]32OO4 | – | – | – | – | 0.11 |
| CCO[C@H]1O[C@@H]2O[C@@]3(C)CC[C@H]4[C@H](C)CC[C@@H]([C@]1(C)O)[C@@]24OO3 | 0.3 | – | 0.45 | – | – |
| C[C@@H]1CC[C@H]2[C@@](C)(O)[C@@H](OCC(F)(F)F)O[C@@H]3O[C@@]4(C)CC[C@@H]1[C@]32OO4 | 0.14 | – | 0.15 | – | – |
| CCO[C@H]1O[C@@H]2O[C@@]3(C)CC[C@H]4[C@H](C)CC[C@@H]([C@@]1(C)O)[C@@]24OO3 | 0.06 | – | 0.08 | – | – |
| CCO[C@H]1O[C@@H]2O[C@@]3(C)CC[C@H]4[C@H](C=O)CC[C@@H]([C@H]1C)[C@@]24OO3 | 1.4 | 0.1 | 1.2 | 0.8 | – |
| C[C@@H]1CC[C@H]2[C@@](C)(O)[C@@H](OCc3c(F)c(F)c(F)c(F)c3F)O[C@@H]3O[C@@]4(C)CC[C@@H]1[C@]32OO4 | – | – | – | – | 0.1 |
| CCO[C@H]1O[C@@H]2O[C@@]3(C)CC[C@H]4[C@H](C)C(=O)C[C@@H]([C@H]1C)[C@@]24OO3 | 1.2 | 0.05 | 0.5 | 0.6 | – |
| C[C@@H]1CC[C@H]2[C@@](C)(O)[C@@H](OCc3ccccc3F)O[C@@H]3O[C@@]4(C)CC[C@@H]1[C@]32OO4 | – | – | – | – | 0.11 |
| C[C@H]1[C@@H](OCc2ccc(F)cc2)O[C@@H]2O[C@@]3(C)CC[C@H]4[C@H](C)CC[C@@H]1[C@@]24OO3 | – | – | – | – | 0.04 |
| C[C@H]1[C@@H](CC(F)F)O[C@@H]2O[C@@]3(C)CC[C@H]4[C@H](C)CC[C@@H]1[C@@]24OO3 | 1.1 | 1.3 | 3.8 | 0.73 | – |
| C[C@@H]1CC[C@H]2[C@@](C)(O)[C@@H](OCc3ccc(F)cc3)O[C@@H]3O[C@@]4(C)CC[C@@H]1[C@]32OO4 | – | – | – | – | 0.1 |
| C[C@@H]1CC[C@H]2[C@](C)(O)[C@@H](OCC(F)(F)F)O[C@@H]3O[C@@]4(C)CC[C@@H]1[C@]32OO4 | 1.5 | – | 1.8 | – | – |
| CCO[C@H]1O[C@@H]2O[C@@]3(C)CC[C@H]4C(C)=C(F)C[C@@H]([C@H]1C)[C@@]24OO3 | 0.5 | 0.2 | 0.6 | 0.3 | – |
| C[C@H]1[C@@H](CC(C)(F)F)O[C@@H]2O[C@@]3(C)CC[C@H]4[C@H](C)CC[C@@H]1[C@@]24OO3 | 0.5 | 0.4 | 1.2 | 0.3 | – |
| CCO[C@H]1O[C@@H]2O[C@@]3(C)CC[C@H]4[C@H](C)C(F)(F)C[C@@H]([C@H]1C)C24OO3 (single isomer, unassigned) | 1.2 | 0.5 | 1.4 | 0.8 | – |

Source: ChEMBL document CHEMBL1128466, “Synthesis and antimalarial activities of several fluorinated artemisinin derivatives” (1995)
